Measurements reported in PubChem BioAssay AID624268 (The Scripps Research Institute Molecular Screening Center, 2012).
Out of some 360,000 compounds screened, about 1,500 (0.42%) were called active. The list comes from a sample in which actives are over-represented; it also holds similar structures and randomly drawn compounds. A number with no mark means an inactive call.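 Rule for the calls: active = inhibition above a per-plate cutoff of the control wells' mean inhibition plus 3 SD (cut at about 5.5% in these data); inactive = the rest.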

test system: methionyl-tRNA synthetase (Trypanosoma brucei brucei); assay: inhibition of trypanosome methionyl-tRNA synthetase – biochemical, luminescence, primary screen (AID 624268);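 note: 0% = DMSO wells median and 100% = median of wells with control inhibitor compound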; settings: purified T. brucei MetRS, ATP depletion, Kinase-Glo luminescence; at 11.9 µM; active compounds read high
Summary of the method: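 Assay system: T. brucei methionyl-tRNA synthetase, purified | Medium: HEPES buffer with MgCl2, KCl, DTT, spermine, BSA, pyrophosphatase | Compound: 11.9 µM single point | Incubation: 15 min enzyme-compound preincubation, 2 h reaction, 10 min detection, 25 °C | Measured by: Kinase-Glo luciferase luminescence reporting remaining unconsumed ATP | Measure: % inhibition normalized to control-well medians | Replication: Singlicate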

Compound | inhibition
O=C(NNC(=O)c1ccc(Cl)cc1Cl)c1cccs1 | -0.62%
CC/C(O)=C1\C(=O)CC(C)(C)CC1=NCCc1nc2ccccc2[nH]1 | 0.39%
COC(=O)CN1C(=O)[C@H]2[C@@H](/C=C/c3ccccc3)N3C(=O)CN(CC4CC4)C(=O)[C@@]3(Cc3ccccc3)[C@H]2C1=O | -0.4%
Cc1ccc(C)c2[nH]c(=O)c(CCNC(=O)CC(C)C)cc12 | 0.44%
CN1CCCN(C(=O)C2CCCCC2)CC1 | -0.59%
CCOC(=O)c1cccc(NC(=O)CCc2c(C)nc3ncnn3c2C)c1 | -0.04%
O=c1cnnc(Nc2ccccc2F)[nH]1 | 0.6%
CCN(CC(=O)Nc1c(F)cccc1F)C(=O)C1CCC1 | -0.09%
Cn1ccsc1=NC(=O)c1cc(S(=O)(=O)N2CCOCC2)ccc1Cl | 0%
CSCCC(NC(=O)c1cc([N+](=O)[O-])cc([N+](=O)[O-])c1)c1nc2ccccc2[nH]1 (stereo not drawn) | 3.68%
COc1ccc(CCOC(=O)CNC(=O)c2ccc(Cl)cc2Cl)cc1 | 0.12%
C=CCNC(=S)N/N=C/c1ccc(C)s1 | -0.64%
CCN(CC)CCNC(=O)c1ccc(NC(=O)c2c(F)cccc2Cl)cc1 | -0.39%
O=C(OCc1nc2ccccc2[nH]1)C1CCCCC1 | 14.4% (active)
O=C(Cn1c2[n+](c3ccc(C(F)(F)F)cc31)CCCCC2)Nc1c(F)cccc1F | 17.2% (active)
CCOn1c(=O)c(=O)n(O)c2ccccc21 | 0.13%
CC(C)OCCCNc1ncnc2c1[nH]c1ccc(F)cc12 | 85.6% (active)
CCOc1ccc(NC(=O)N2CC=C(n3c(=O)[nH]c4ccccc43)CC2)cc1 | -0.02%
CCCNS(=O)(=O)c1ccc2c(c1)CCCN2C(C)=O | -0.19%
CCc1ccc(N(CC(=O)Nc2sc3c(c2C(=O)OC)CCCC3)S(C)(=O)=O)cc1 | 0.46%
Cc1ccnc(NC(=O)Cn2ccc([N+](=O)[O-])n2)c1 | 1.25%
Cc1csc(/N=C/N(C)C)c1C#N | -0.21%

Compound | inhibition
COc1ccc(CCNC(=O)COC(=O)C2CCCCC2)cc1 | 0.41%
CC(=O)Nc1ccc(NC(=S)NC(=O)c2ccc([N+](=O)[O-])c(C)c2)cc1 | -0.17%
COc1ccc(OC)c(NC(=O)C2(C)CCN2C(=O)Cc2ccccc2)c1 (stereo not drawn) | -0.17%
COc1ccc(NC(=O)CSc2nnc(Cc3ccccc3)c(=O)n2N)cc1 | -0.2%
O=C(N[C@H]1CC[C@H](CC(=O)N2CCCCC2)O[C@@H]1CO)c1cccc(F)c1 | -0.31%
Cc1ccc(CNC(=O)CSc2nnc3c(n2)[nH]c2ccc(F)cc23)cc1 | 15.6% (active)
O=C(O)c1cc2c(cc1NC(=O)c1c(F)cccc1Cl)OCCCO2 | 0.17%
Cc1cc(C(C)(C)C)cc(S(=O)(=O)Nc2ccc(C(=O)O)cc2)c1C | 0.3%
O=C(/C=C(O)/C=C/c1ccc(O)cc1)/C=C/c1ccc(O)cc1 | -0.28%
O=C(O)C1CCN(c2ccc([N+](=O)[O-])cc2[N+](=O)[O-])CC1 | 0.21%
CCN1CCCC1CNC(=O)Cn1cnc2ccc(S(=O)(=O)N3CCC(C)CC3)cc2c1=O (stereo not drawn) | -0.14%
Clc1ccccc1SCc1nc2ccccc2[nH]1 | 7.72% (active)
CN(C(=O)CSc1nnc(-c2ccc3c(c2)OCO3)o1)C1CCS(=O)(=O)C1 (stereo not drawn) | -0.28%
CCOC(=O)CN(C(=O)CN1CCOCC1)c1ccc(Br)cc1 | -1.11%
O=C(COC(=O)CCCSc1nc2ccccc2[nH]1)Nc1ccc(Oc2ccccc2)cc1 | -0.54%
O=C(c1ccco1)N1CCN(CC(=O)N(C2CCCCC2)C2CCS(=O)(=O)C2)CC1 (stereo not drawn) | -0.62%
O=C(NCc1ccccc1)c1cccc(NC(=O)C2CCCCC2)c1 | -0.28%
CC1(C(=O)NS(=O)(=O)c2cccc(OC(F)F)c2)CCN1C(=O)C1CC1 (stereo not drawn) | -0.2%
CCc1ccc(NC(=O)N2CCc3ccccc3C2)cc1 | -0.43%
O=C(c1ccc(N2CCCC2=O)cc1)N1CCN(c2ccc(C(F)(F)F)cc2[N+](=O)[O-])CC1 | -0.05%
CC(=O)C(CC(=O)N1CCCC1)C(=O)Nc1ccc(Cl)cc1 (stereo not drawn) | -0.19%
Cc1cc(O)c(NC(=O)c2ccc(C)c([N+](=O)[O-])c2)cc1C | -1.17%

Compound | inhibition
O=C(COC(=O)c1ncc(Cl)c(Cl)c1Cl)NNC(=O)c1ccccc1 | -0.19%
O=C(O)CCn1c(O)c(C=C2N=c3ccccc3=N2)sc1=S | 7.5% (active)
C=CCN1CCN(C(=O)CCCc2ccccc2)CC1 | 0.23%
O=C(Cn1c(NCCO)nc2ccccc21)c1ccc(Cl)cc1Cl | 8.55% (active)
CCn1c(CSCc2c(Cl)cccc2Cl)n[nH]c1=S | 0.37%
Cc1cc(C)cc(OCC(=O)NNC(=O)CCN2C(=O)c3ccccc3C2=O)c1 | 0.2%
CCOC(=O)c1ccc2[nH]c(C)c(CN3CCN(C)CC3)c(=O)c2c1 | -0.39%
C#CCNC(=O)C[C@@H]1C[C@@]2(C(=O)OCC)CCCC=C2N(Cc2ccco2)C1=O | -0.95%
CCOC(=O)C1=C(c2ccccc2)NC(=O)NC1c1cc(OCC)c(O)c([N+](=O)[O-])c1 (stereo not drawn) | -0.17%
O=C(NCCc1ccc(C(F)(F)F)cc1)c1ccc2c(c1)OCO2 | -0.15%
O=C(Cc1ccc(S(=O)(=O)N2CCOCC2)s1)Nc1ccc(Br)c(C(F)(F)F)c1 | 9.17% (active)
CC(Oc1ccccc1F)C(=O)NN (stereo not drawn) | -0.07%
C/C(=C\C(=O)c1ccccc1)Nc1cccc(O)c1 | 0.01%
Cc1c(NC(=O)Nc2cccc([N+](=O)[O-])c2)c(=O)n(-c2ccccc2)n1C | -0.43%
Cc1c(CN2CCC(CO)(CCOc3ccccc3)CC2)[nH]c2ccc(Cl)cc12 | 8.27% (active)
O=C(NCCOc1ccccc1F)Nc1ccc(Br)cc1 | 2.66%
CN(C(=O)CSc1nnc(Nc2ccccc2)s1)C1CCS(=O)(=O)C1 (stereo not drawn) | 6.74% (active)
Cc1ccn2c(=O)nc(SCC(=O)NCc3ccc(F)cc3)nc2c1 | -0.43%
CCCCCn1nnnc1-c1nc2cc3ccccc3cc2[nH]c1=O | 34.6% (active)
COc1cc(/C=N\NC(=O)c2nonc2N)c(OC)cc1Br | -0.27%
O=C(CSCc1ccc([N+](=O)[O-])cc1)NCCSCc1ccccc1 | -0.21%
O=C(O)c1cccnc1Sc1ncnc2sc3c(c12)CCC3 | -0.25%

Compound | inhibition
CCCCCn1nnnc1C1c2ccccc2C(=O)N1Cc1ccco1 (stereo not drawn) | -0.27%
Oc1[nH]c2ccc(Br)cc2c1N=Nc1nn[nH]n1 | 5.61% (active)
CN(C(=O)CSc1nnc(-c2c[nH]c3ccccc23)o1)C1CCS(=O)(=O)C1 (stereo not drawn) | 8.69% (active)
COc1ccc(CNC(=O)C(C)NCc2ccccc2Cl)cc1 (stereo not drawn) | -0.92%
CCN(CC(=O)NCCc1ccccc1)S(=O)(=O)c1ccccc1 | 1.61%
CC(C)(C)c1ccc(S(=O)(=O)NC(=O)C2(C)CCN2C(=O)CC2CC2)cc1 (stereo not drawn) | -0.1%
CCn1c(SCC(=O)Nc2ccccc2F)nc2c(c1=O)SC(C)C2 (stereo not drawn) | -0.06%
Cc1ccc(C)c(N2C(=O)CS/C2=N\NC(=O)c2ccccc2Cl)c1 | -0.16%
CC1CN(S(=O)(=O)c2cccc(C(F)(F)F)c2)CN1C(=O)N1CCOCC1 (stereo not drawn) | -0.97%
CC(C)NC(=O)CSc1ccccc1C(=O)NCc1ccc2c(c1)OCO2 | -0.69%
COC(=O)/C(=C\Nc1ccccc1)NC(=O)c1ccc(Cl)cc1Cl | 43% (active)
Cn1nc(C(F)(F)F)c(-c2ccc(F)cc2)c1NC(=O)CSCC(=O)O | -1.21%
Cc1cccc(-c2cnc(C(O)c3cc(C)cc(C)c3)[nH]2)c1 (stereo not drawn) | -0.08%
COc1ccccc1CCC(=O)OCC(=O)N1CCN(S(=O)(=O)c2ccc(C)cc2C)CC1 | -0.39%
O=C(CSc1nc(-c2ccccc2)cs1)Nc1cccc([N+](=O)[O-])c1 | -0.12%
C[C@H](O)[C@@H]1C(=O)N2CCc3c([nH]c4ccccc34)[C@@H]2C[C@@H]1N(C)C(=O)Nc1ccc(F)cc1 | 1.97%
COC(=O)CN1C(=S)N(c2ccccc2)C(=O)C1CC(=O)Nc1ccc(Cl)cc1 (stereo not drawn) | 12% (active)
Cc1ccc(-c2nc(COC(=O)c3c(C)noc3C)cs2)cc1 | -0.6%
O=C(Cc1ccc(S(=O)(=O)N2CCOCC2)s1)NCCC(c1ccccc1)c1ccccc1 | -0.24%
C[C@H]1CN(c2ccc(Br)cc2)C(=O)[C@@H]1CC(=O)Nc1ccc(Br)cc1 | -0.7%
COc1ccc(C)cc1-n1nnnc1SCc1nc2ccccc2c(=O)[nH]1 | 0.31%
O=C(Oc1cccc(N2C(=O)C3C4c5ccccc5C(c5ccccc54)C3C2=O)c1)c1ccco1 (stereo not drawn) | 0.29%
